# Rows were chosen to be rich in hits. Some 6.4% of all compounds tested hit in one or more screens of this group.
# Ecoli WT expand: E. coli BW25113 growth inhibition, expanded screen; OD600 absorbance; actives 0.15% (n = 98,000); growth inhibition, % at 100 µM;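 active = growth inhibition above about 50% at one test dose, limit read from the data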;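 note: growth measured after 20 h incubation at 37 °C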
# Lung fibro prol: blocks proliferation of human lung fibroblasts | actives 1.1% (n = 85,000) | viability, % at 10 µM | LL 47 human lung fibroblast viability, ATP luminescence; active compounds read low | AID 719;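 active = viability at or below 50% in the single dose screen; inactive = viability above 50%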;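 note: compound exposure lasted 72 h before the ATP readout; 100% = median luminescence of untreated cell-only wells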
#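 Test system: LL 47 human lung fibroblasts; Quantity: 1,150 cells/well; Buffer or medium: IMEM plus 15% FBS; Dosing: tenfold compound dosing solution, DMSO at 0.1%; Timing: overnight cell rest, 72 h compound treatment at 37 °C; Detection: ATP-based CellTiter-Glo luminescent readout; Read-out basis: viability percentage against median untreated-cell control; Controls: cell-only wells, no compound.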
# HUVEC inhibit: blocks proliferation of human endothelial cells; HUVEC proliferation, CellTiter-Glo luminescence, 72 h; active compounds read low; viability, % at 10 µM (by protocol); actives 1.1% (n = 86,000); AID 648;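 active = viability at or below 30%; inactive = viability above 30%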;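 note: 100% = median luminescence of DMSO-only cell control wells on each plate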
# Jurkat viability: cytotoxic compounds reducing Jurkat cell viability; Jurkat E6.1 viability, ATP luminescence, 48 h; inhibition, % at 4 µM; actives 1.2% (n = 56,000);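 active = inhibition above the mean inhibition of all tested compounds plus 3 SD, cut at about 28% in these data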
# Ecoli tolC: blocks growth of E. coli BW25113 tolC mutant | OD615 | growth inhibition, % at 10 µM (by protocol) | actives 2.2% (n = 65,000);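 active = growth inhibition at or above a cutoff equal to the mean over every tested compound plus 3 SD, cut at about 60% in these data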;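 note: growth measured after 20 h incubation at 37 °C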
#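 Doses: one dose of 10 µM final / Material: E. coli BW25113 ΔtolC::kan, tolC deletion mutant strain / Buffer or medium: LB with kanamycin 50 µg/mL / Evaluation: percent growth inhibition / Detection: optical density read at 615 nm / Incubation: 37 °C, 20 h exposure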
# H69AR inhibit: growth inhibitors of human H69AR lung tumor cells. actives 6% (n = 85,000). AID 598. H69AR lung tumor viability, ATP luminescence, 72 h; active compounds read low. viability, % at 10 µM;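 active = viability at or below 40%; inactive = viability above 40%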;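 note: multidrug resistant small cell line overexpressing MRP-1 efflux transporter; 100% = mean luminescence of untreated control wells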
# An asterisk follows results filed as active; nt = no result shown.
SMILES,Ecoli WT expand,Lung fibro prol,HUVEC inhibit,Jurkat viability,Ecoli tolC,H69AR inhibit
CCOc1ccc(-c2n[nH]c(C)c2Oc2ccccc2OC)c(O)c1,11,90,87,6,95*,104
Cc1ccc2nc(NCCCO)nc(-c3ccccc3)c2c1,1,73,64,nt,nt,8.9*
CCC(C)(C)n1nnnc1C(c1cc2ccc(OC)cc2[nH]c1=O)N1CCc2ccccc2C1 (centres undefined),-14,76,75,-4,78*,81
COC(=O)/C(=C\Nc1ccc(Cl)c2ccccc12)c1ncc(C(F)(F)F)cc1Cl,5,93,108,nt,nt,33*
CC1CCC(N2CCN(c3ncccn3)CC2)CC1 (centres undefined),-4,96,100,1,-3,104
CCN(CC)S(=O)(=O)c1cc(Br)ccc1OC,-1,102,100,nt,-7,86
COc1ccc2cc3cc(C(=O)Nc4ccc5c(c4)OCO5)oc3nc2c1,1,108,10*,-4,-17,24*
COc1cc(C(=O)N[C@H](C(=O)NC(C)C23CC4CC(CC(C4)C2)C3)C(C)C)cc(OC)c1OC (some centres undefined),-2,48*,44,nt,nt,42
CCOC(=O)N1CCC(NC(=O)CS(=O)(=O)Cc2nc(-c3ccc(C)cc3)oc2C)CC1,2,97,100,-1,-5,88
CC(C)c1nnc(NC(=O)CCC(=O)NC2CCCCCCC2)s1,-4,101,93,nt,nt,90
CCOc1ccc(Cn2nnc(C(=O)NCCc3ccc(Cl)cc3)c2N)cc1,-12,94,106,nt,nt,103
O=C(OCC(=O)N1CCN(C(=O)c2ccco2)CC1)c1cc(-c2ccc(Cl)c(Cl)c2Cl)nc2ccccc12,-9,104,6.3*,nt,nt,0.9*
COc1ccc(CCNc2oc(COc3ccccc3Cl)nc2C#N)cc1OC,-19,98,76,4,45,89
CCN1CCN(C(=O)CSCc2nc(-c3ccc(OC)c(OC)c3)oc2C)CC1,0,107,105,-2,-7,92
CCOC(=O)c1ccc(NC(=O)CC2C(=O)N(c3cccc(OC)c3)C(=O)N2CCOC)cc1 (centres undefined),4,98,98,-5,3,81
COc1cccc(C2=NC(C)(C)NC(c3ccccc3O)C2)c1 (centres undefined),17,88,62,13,18,1.1*
Cc1nn(-c2ccccc2)c2sc(C(=O)c3c(N)n(C)c(=O)n(C)c3=O)cc12,-16,94,93,7,2,74
COc1ccc(-c2[nH]ncc2Oc2ccccc2OC)c(O)c1,8,101,98,8,99*,39*
CCN1CCN(S(=O)(=O)c2cc(OC)ccc2OC)CC1,5,100,98,0,-3,95
CC(C)c1nc(SCC(=O)N2CCCc3ccccc32)c2c(=O)n(C)c(=O)n(C)c2n1,-6,84,57,nt,nt,14*
CCN(CC)c1nc2ccccc2c(N)c1-c1ccccc1,11,92,78,nt,nt,39*
COc1cc(C(=O)Nc2nc3ccccc3s2)ccc1OCc1c(C)noc1C,-11,80,74,nt,nt,19*
CCOC(=O)c1sc(NC(=O)CSc2n[nH]c(-c3ccccc3)n2)c(C#N)c1C,-11,94,57,9,100*,76
CCCc1c(C(=O)OCC)[nH]c2c1C(=O)CCC2,2,93,98,3,46,96
Clc1ccc(N=c2ssnc2Cl)cc1,nt,84,67,nt,nt,1.9*
SMILES,Ecoli WT expand,Lung fibro prol,HUVEC inhibit,Jurkat viability,Ecoli tolC,H69AR inhibit
CCOc1ccc2nc(NC(=O)C3CCN(c4cnccn4)CC3)sc2c1,-6,99,91,2,-12,34*
O=C(Oc1c(Cl)cc(Cl)c2cccnc12)c1ccco1,100*,43*,30,nt,nt,1.8*
Cc1ccc(CNC(=O)C(=O)NCCCn2ccnc2)cc1,nt,103,105,nt,nt,102
Cc1ccc(CN(CC2CCCO2)C(=O)CN2C(=O)C(C(C)C)Oc3ccccc32)o1 (centres undefined),-2,92,106,-2,18,38*
COc1ccccc1NCC(O)Cn1c2ccccc2c2ccccc21 (centres undefined),-12,86,61,nt,nt,17*
CCOc1cc(C(=O)Nc2ccon2)cc(OCC)c1OCC,5,99,91,1,16,96
COc1ccc(OC)c(-n2c(N)c(C(=O)NCC3CCCO3)c3nc4ccccc4nc32)c1 (centres undefined),-4,96,74,-7,-1,49
O=C1S/C(=C\c2ccc(N3CCOCC3)o2)C(=O)N1Cc1ccc(F)cc1,-5,nt,nt,nt,nt,nt
COc1ccc(OC)c(C2=Nn3c(nnc3C3CCCCC3)SC2)c1,-1,94,91,nt,18,103

# Screening results deposited in PubChem BioAssay by several laboratories.
